From ChEMBL document CHEMBL1138683 (J Med Chem, 2004) come the findings set out here.

Data set [1] is described as follows: Anti convulsant activity administered intra peritoneally to mouse for toxicity at 4 hr with dose of 100 mg/kg; 1/4= No of animals exhibiting toxicity /No of animals tested. The class given is organism-based. Further details: dose 100 mg/kg. Conditions: in vivo, ip.
Data set [2] can be described thus: Anti convulsant activity administered intra peritoneally to mouse for toxicity at 4 hr with dose of 300 mg/kg; 0/2= No of animals exhibiting toxicity /No of animals tested. The class given is organism-based. Details: dose 300 mg/kg. To be noted: in vivo, ip.
Data set [3] in a line: Anti convulsant activity administered intra peritoneally to mouse for toxicity at 4 hr with dose of 30 mg/kg; 0/2= No of animals exhibiting toxicity /No of animals tested. The class given is organism-based. Further details: dose 30 mg/kg. To be noted: in vivo, ip.
Data set [4] in a line: Anti convulsant activity administered intra peritoneally to mouse for toxicity at 0.5 hr with dose of 30 mg/kg; 0/4= No of animals exhibiting toxicity /No of animals tested. The class given is organism-based. Details: dose 30 mg/kg. To be noted: in vivo, ip.
A short description of data set [5]: Anti convulsant activity administered intra peritoneally to mouse for toxicity at 0.5 hr with dose of 100 mg/kg; 0/8= No of animals exhibiting toxicity /No of animals tested. The class given is organism-based. Further details: dose 100 mg/kg. Conditions: in vivo, ip.
Data set [6] in a line: Anti convulsant activity administered intra peritoneally to mouse for toxicity at 0.5 hr with dose of 300 mg/kg; 4/4= No of animals exhibiting toxicity /No of animals tested. Further details: dose 300 mg/kg. Conditions: in vivo, ip. Type of data set: organism-based.
Data set [7] relates to Mus musculus. Kind of data set: Anti convulsant activity administered intra peritoneally to mouse at maximal electroshock test at 4 hr after the drug administered with dose of 30 mg/kg; 0/1= No of animals protected /No of animals tested. The class given is functional. On the technique in general: The maximal electroshock test induces tonic seizures with an electrical stimulus.

In data set [8] the test system is Mus musculus. In words: Anti convulsant activity administered intra peritoneally to mouse at maximal electroshock test at 4 hr after the drug administered with dose of 100 mg/kg; 0/3= No of animals protected /No of animals tested. The class given is functional.
In data set [9] the test system is Mus musculus. Kind of data set: Anti convulsant activity administered intra peritoneally to mouse at maximal electroshock test at 4 hr after the drug administered with dose of 300 mg/kg; 0/1= No of animals protected /No of animals tested. The class given is functional.
The test system of data set [10] is Mus musculus. Kind of data set: Anti convulsant activity administered intra peritoneally to mouse at maximal electroshock test at 0.5 h after the drug administered with dose of 30 mg/kg; 0/1= No of animals protected /No of animals tested. Type of data set: functional.
Data set [11] has as its system Mus musculus. Kind of data set: Anti convulsant activity administered intra peritoneally to mouse for subcutaneous metrazol test at 4 hr after the drug administered with dose of 30 mg/kg; 0/1= No of animals protected /No of animals tested. Type of data set: functional. To be noted: route intraperitoneal.
Data set [12] deals with Mus musculus. In words: Anti convulsant activity administered intra peritoneally to mouse at maximal electroshock test at 0.5 hr after the drug administered with dose of 100 mg/kg; 0/3= No of animals protected /No of animals tested. Type of data set: functional.
The test system of data set [13] is Mus musculus. Kind of data set: Anti convulsant activity administered intra peritoneally to mouse at maximal electroshock test at 0.5 hr after the drug administered with dose of 300 mg/kg; 1/1= No of animals protected /No of animals tested. Type of data set: functional.
Data set [14] has as its system Mus musculus. Kind of data set: Anti convulsant activity administered intra peritoneally to mouse for subcutaneous metrazol test at 4 hr after the drug administered with dose of 100 mg/kg; 0/1= No of animals protected /No of animals tested. The class given is functional.
For data set [15], the system named is Rattus norvegicus. Kind of data set: Anticonvulsant activity after oral administration of 50 mg/kg dose after 30 min in rats; +means 25% of animal protected. Details: dose 50 mg/kg. Type of data set: functional, organism-based. A digest of the protocol:
(§1)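 Rats dosed orally with compound dissolved or suspended in 0.5% methylcellulose (0.04 mL per 10 g body weight). Anticonvulsant protection (MES or scMet) and toxicity scored at 15 min, 30 min, 1 h, 2 h and 4 h after dosing. Graded in steps of 25% of animals protected or showing toxicity.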

In data set [16] the test system is Rattus norvegicus. Kind of data set: Anticonvulsant activity after oral administration of 50 mg/kg dose after 2 hr in rats; ++ means 50% of animals protected. Type of data set: functional, organism-based. Details: dose 50 mg/kg. A digest of the protocol: (§2)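 Oral dosing of rats at a single dose, compound dissolved or suspended in 0.5% methylcellulose. Protection in the MES or scMet test checked 15 min, 30 min, 1 h, 2 h and 4 h after dosing. Scored as 25/50/75/100% of animals protected (+ to ++++), – for none.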

Data set [17] has as its system Rattus norvegicus. In words: Anticonvulsant activity after oral administration of 50 mg/kg dose after 4 hr in rats; + means 25% of the animal protected. Type of data set: functional, organism-based. Further details: dose 50 mg/kg. A digest of the protocol:
as §1

For data set [18], the system named is Rattus norvegicus. Kind of data set: Anticonvulsant activity after oral administration of 50 mg/kg dose after 30 min in rats; + means 25% of animals protected. Type of data set: functional, organism-based. Details: dose 50 mg/kg. A digest of the protocol:
as §2

Data set [19] relates to Mus musculus. Kind of data set: Anti convulsant activity administered intra peritoneally to mouse for subcutaneous metrazol test at 4 hr with dose of 300 mg/kg; 0/1= No of animals protected /No of animals tested. The class given is functional.
The test system of data set [20] is Mus musculus. Kind of data set: Anti convulsant activity administered intra peritoneally to mouse for subcutaneous metrazol test at 0.5 hr with dose of 30 mg/kg; 0/1= No of animals protected /No of animals tested. The class given is functional.
The test system of data set [21] is Mus musculus. In words: Anti convulsant activity administered intra peritoneally to mouse for subcutaneous metrazol test at 0.5 hr with dose of 100 mg/kg; 0/1= No of animals protected /No of animals tested. The class given is functional.
Data set [22] has as its system Mus musculus. In words: Anti convulsant activity administered intra peritoneally to mouse for subcutaneous metrazol test at 0.5 h with dose of 300 mg/kg; 0/1= No of animals protected /No of animals tested. The class given is functional.
For data set [23], the system named is Rattus norvegicus. Kind of data set: Anticonvulsant activity after oral administration of 50 mg/kg dose after 1 hr in rats; +means25% of animals protected. The class given is functional, organism-based. Further details: dose 50 mg/kg. A digest of the protocol: as §2
Data set [24] can be described thus: Anti convulsant activity administered intra peritoneally to mouse for toxicity at 0.5 hr with dose of 100 mg/kg; 1/8= No of animals exhibiting toxicity /No of animals tested. Type of data set: organism-based. Further details: dose 100 mg/kg. Conditions: in vivo, ip.
Data set [25] is described as follows: Anti convulsant activity administered intra peritoneally to mouse for toxicity at 0.5 hr with dose of 300 mg/kg; 2/4= No of animals exhibiting toxicity /No of animals tested. Details: dose 300 mg/kg. To be noted: in vivo, ip. Type of data set: organism-based.
Data set [26] relates to Mus musculus. Kind of data set: Anti convulsant activity administered intra peritoneally to mouse at maximal electroshock test at 0.5 h after the drug administered with dose of 300 mg/kg; 0/1= No of animals protected /No of animals tested. Type of data set: functional.
Data set [27] concerns Rattus norvegicus. Kind of data set: Anticonvulsant activity after oral administration of 100 mg/kg dose after 1 hr in rats; + means 25% of the animals protected. The class given is functional, organism-based. Further details: dose 100 mg/kg. In a few lines: as §2
Data set [28] deals with Rattus norvegicus. In words: Anticonvulsant activity administered orally to rat at subcutaneous metrazol test. Type of data set: functional.
Data set [29] deals with Mus musculus. Kind of data set: Anticonvulsant activity administered intra peritoneally to mouse at subcutaneous metrazol test. Type of data set: functional. To be noted: sc.
The nature of data set [30]: Anticonvulsant activity administered intra peritoneally to mouse for toxicity. Conditions: in vivo, ip.
Data set [31] has as its system Mus musculus. In words: Anticonvulsant activity administered intra peritoneally to mouse at maximal electro shock test; the interval in parenthesis stands for 95% confidence interval. The class given is functional.

For `CC1(C)C(C(=O)NC2CC2)C1(C)C`, the Toxicity in [1] was 1; in [2], 0; in [3] it was 0; in [4], 0; in data set [5], 0; in data set [6] it was 4. Moreover, the Activity in the data set on Mus musculus [7], in the data set with Mus musculus [8], with Mus musculus [9], in the data set with Mus musculus [10], with Mus musculus [11] and with Mus musculus [12] was 0 in each case. The Activity is listed as 1 with Mus musculus [13]; 0 with Mus musculus [14]; 25% of animal protected in the data set with Rattus norvegicus [15]; 25% of animal protected in the data set on Rattus norvegicus [16]; 25% of animal protected in the data set on Rattus norvegicus [17]; 25% of animal protected in the data set on Rattus norvegicus [18]. The Activity in the data set with Mus musculus [19] is 0; in the data set on Mus musculus [20], 0; in the data set on Mus musculus [21], 0; in the data set with Mus musculus [22], 0; with Rattus norvegicus [23] it was 25% of animal protected.
In the case of `CN(CCO)C(=O)C1C(C)(C)C1(C)C`, the Toxicity was found to be 1 in [1]; 0 in data set [2]; 0 in data set [3]; 0 in data set [4]; 1 in data set [24]; 2 in data set [25]. The Activity in the data set on Mus musculus [7], with Mus musculus [8], in the data set with Mus musculus [9], in the data set with Mus musculus [10], in the data set on Mus musculus [11] and in the data set on Mus musculus [12] was 0 each time. The Activity was 0 in the data set with Mus musculus [26]; 0 in the data set with Mus musculus [14]; 25% of the animals protected in the data set with Rattus norvegicus [27]; 0 in the data set on Mus musculus [19]; 0 with Mus musculus [20]; 0 with Mus musculus [21]. Moreover, the Activity with Mus musculus [22] is listed as 0.
On to `CCCC(CCC)C(=O)O` [VALPROIC ACID], for which the ED50 (commonly the midpoint of the dose-response relation) in the data set with Rattus norvegicus [28] was 646 mg/kg; with Mus musculus [29] it was 220 mg/kg.
In the case of `CC1(C)C(C(=O)NCO)C1(C)C`, the TD50 (commonly the dose at which the toxic effect under study appears in half of the subjects) in data set [30] was found to be 146 mg/kg. For the same molecule, the ED50 in the data set on Mus musculus [29] is 120 mg/kg; in the data set with Mus musculus [31], greater than 220 mg/kg.
